Screening data from PubChem BioAssay.
LEDGF integ inh – blockers of LEDGF/p75-dependent integrase strand transfer – biochemical, TR-FRET, high throughput, primary screen. HIV-1 integrase (with human LEDGF/p75). TR-FRET IN-LEDGF/p75 DNA integration, Eu/Cy5. inhibition, % at 3.7 µM. 370,000 tested, 0.64% active. AID 743269, 2014;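 active = inhibition above the screen-wide mean plus 3 SD, cut at about 13% in these data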;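 also: signal is the Cy5 over europium emission ratio at 671 and 618 nm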
Rin1 Abl inh – inhibitors of Rin1-Abl protein binding, primary screen, biochemical, TR-FRET; Tyrosine-protein kinase ABL1 (Homo sapiens) + Ras and Rab interactor 1 (Homo sapiens), …; inhibition, % at 7.35 µM; 360,000 tested, 0.4% active; in the data active = inhibition above about 5%, passing the limit was not always enough
TDP2 absorb – human TDP2 enzyme inhibitors, primary screen, biochemical, epi absorbance, recombinant enzyme; Tyrosyl-DNA phosphodiesterase 2 (Homo sapiens), O95551; T5PNP hydrolysis, p-nitrophenol absorbance 415 nm; inhibition, % at 12.8 µM; 370,000 tested, 0.34% active; AID 720702, 2013;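 active = inhibition above the mean of all tested compounds plus 3 SD, set per campaign, cut at about 25% in these data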
Target sequence (O95551 whole entry, looked up): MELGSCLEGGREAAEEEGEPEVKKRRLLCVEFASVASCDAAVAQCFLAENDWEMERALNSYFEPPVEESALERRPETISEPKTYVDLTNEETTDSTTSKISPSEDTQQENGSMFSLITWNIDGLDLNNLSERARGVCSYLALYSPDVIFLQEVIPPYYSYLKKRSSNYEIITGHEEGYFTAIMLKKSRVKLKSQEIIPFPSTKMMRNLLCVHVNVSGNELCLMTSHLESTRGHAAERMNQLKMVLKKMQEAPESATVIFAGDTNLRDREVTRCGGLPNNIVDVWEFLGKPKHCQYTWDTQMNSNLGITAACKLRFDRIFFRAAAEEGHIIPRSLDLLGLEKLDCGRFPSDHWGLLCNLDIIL
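System: recombinant human TDP2 / Amount: 120 nM TDP2 per well / Also added: 5 mM T5PNP chromogenic substrate / Doses: 12.8 µM single point, 1% DMSO / Incubation: 2 h at 37 °C / Detection: p-Nitrophenol epi absorbance / Evaluation: % inhibition relative to enzyme-containing and enzyme-free wells / Repeats: singlicate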
MBD2 inh – inhibitors of MBD2 binding to methylated DNA, primary screen, biochemical, TR-FRET, DNA-binding domain, human | Methyl-CpG-binding domain protein 2 (Homo sapiens), Q9UBB5 | MBD2 binding to methylated oligonucleotide | inhibition, % at 4.4 µM | 370,000 tested, 0.31% active; in the data active = inhibition above about 13%
UHRF1 MBD2 ctr – UHRF1 methylated DNA binding inhibitors, primary screen, counter-screen for MBD2 inhibitor project, biochemical, TR-FRET, human UHRF1, single concentration | inhibition, % at 4.4 µM | AID 687016, 2013 | UHRF1 binding to methylated oligo | 370,000 tested, 0.75% active; in the data active = inhibition above about 21%;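 also: UHRF1 SRA domain binding a hemimethylated CpG hairpin DNA probe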
Rin1 Abl conf – Rin1-Abl binding inhibitor retest, confirmation, biochemical, TR-FRET | shares compounds with Rin1 Abl inh | purified proteins | inhibition, % at 7.35 µM | 1,300 tested, 49% active
GFP quench – GFP fluorescence inhibitors and quenchers, artefact control for Rin1-Abl interaction inhibitor project, biochemical | 1,300 tested, 8.5% active | inhibitors/quenchers counterscreen | AID 602125, 2011 | inhibition, % at 6.75 µM | shares compounds with Rin1 Abl inh;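 also: ABL1-eGFP fusion protein alone without its partner RIN1-SBP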
GFP quench DR – GFP fluorescence inhibitors and quenchers, dose response, artefact control for Rin1-Abl interaction inhibitor project, biochemical; shares compounds with Rin1 Abl inh; GFP fluorescence interference/quenching counterscreen; IC50, µM; 230 tested, under 10 active; call rule not given here;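 also: ABL1-eGFP fusion protein alone without its RIN1 binding partner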
Of the large screens only hits and unclear results are named; the others gave an inactive call (follow-up assays come after a bar, where shown). The list is not random: actives were taken first. Their share in the collection is about 1.9%. Rule as the data show it, unless noted: active = inhibition above about 6.5%; inactive = the rest.

Cc1nc2ccccc2n1CC(=O)c1ccc(O)c(O)c1	Rin1 Abl inh 33 | Rin1 Abl conf 21 | GFP quench 6.6
C[C@H]1[C@@H](N(C)Cc2cccs2)CC[C@@]23CCCN2C(=O)CCC[C@@H]13	none (no result: Rin1 Abl inh)
Oc1ccc(C2=Nn3c(nnc3-c3ccco3)SC2)cc1O	Rin1 Abl inh 5.9 | Rin1 Abl conf inactive | GFP quench 17
Cc1ccc(-c2nnc(-n3ncc(C#N)c3N)c3ccccc23)cc1C	Rin1 Abl inh 9.3 | Rin1 Abl conf inactive | GFP quench inactive
CCOC(=O)c1c(C)c(C(=O)N2CCN(C(=O)c3ccco3)CC2)c(C)n1C	none (no result: LEDGF integ inh, TDP2 absorb, MBD2 inh, UHRF1 MBD2 ctr)
c1ccc(CNc2nc(NCc3cccs3)nc3ccsc23)cc1	none
C[C@H](CO)N1C[C@H](C)[C@@H](CN(C)Cc2ccc(Oc3ccccc3)cc2)Oc2c(NC(=O)c3ccncc3)cccc2C1=O	Rin1 Abl inh 30 | Rin1 Abl conf 28 | GFP quench inactive
CC(=O)Nc1ccc(SCC(=O)N2CCN(S(=O)(=O)c3ccccc3)CC2)cc1	none
c1ccc(CC(Nc2cccnc2)c2ccccc2)cc1 (configuration not stated)	none (no result: Rin1 Abl inh)
C=C(C)Cn1c(C(C)NC(=O)CCC)nc2ccccc21 (configuration not stated)	Rin1 Abl inh 8.6 | Rin1 Abl conf inactive | GFP quench inactive
CCCCc1c(-c2ccc(F)cc2F)ncn1CCc1ccccc1OC	none (no result: Rin1 Abl inh)
CCOc1ccc(N(C(=O)c2snc(C(N)=O)c2N)C(C(=O)NC2CCCC2)c2ccncc2)cc1 (configuration not stated)	Rin1 Abl inh 7.6 | Rin1 Abl conf inactive | GFP quench inactive
COc1ccc(-n2c(Cc3cccn3C)nnc2SCC(=O)Nc2cccc(NC(C)=O)c2)cc1	Rin1 Abl inh 9.1 | Rin1 Abl conf inactive | GFP quench inactive
CCc1nc2nc(C)c(NS(=O)(=O)c3ccc(CC(C)C)cc3)c(=O)n2[nH]1	Rin1 Abl inh 8.2 | Rin1 Abl conf inactive | GFP quench inactive
NC(=O)C1CCN(C(=O)c2cnn(-c3ccccc3)c2NC(=O)c2cccc(F)c2)CC1	Rin1 Abl inh 23 | Rin1 Abl conf inactive | GFP quench inactive
COC(=O)C1C(=O)C=C(Nc2ccc(F)cc2)CC1c1ccc(OC)cc1 (configuration not stated)	Rin1 Abl inh 6.4 | Rin1 Abl conf inactive | GFP quench inactive
O=C(O)CCCCCCCCCCC1CCC(O)C1O (configuration not stated)	none
Cc1cc(NC(=O)CSc2cn(CCNC(=O)c3ccccc3)c3ccccc23)no1	Rin1 Abl inh 24 (no result: LEDGF integ inh, TDP2 absorb, MBD2 inh, UHRF1 MBD2 ctr) | Rin1 Abl conf 14 | GFP quench inactive
COc1ccc(CNC(=O)c2ccc(NC(=O)CC3SC(N4CCCC4)=NC3=O)cc2)cc1 (configuration not stated)	Rin1 Abl inh 7.8 | Rin1 Abl conf 7.5 | GFP quench inactive
Cc1ccc(C(=O)N2CCCC(CCC(=O)N3CCN(c4ccccn4)CC3)C2)cc1 (configuration not stated)	none
CC(=O)Nc1cc2c(nc1C)nc(C)n2Cc1ccc(Br)cc1	Rin1 Abl inh 18 | Rin1 Abl conf 22 | GFP quench inactive | GFP quench DR inactive
CCOC(=O)c1c(C)[nH]c(C)c1S(=O)(=O)NCCCN1CCOCC1	none
CCc1ccc(N(C(=O)c2snc(C(N)=O)c2N)C(C(=O)NC2CCCC2)c2ccncc2)cc1 (configuration not stated)	none
[O-]C(=C(C(=S)Nc1cccc2ccccc12)[n+]1cccc(CO)c1)c1ccc(Cl)s1	Rin1 Abl inh 13 | Rin1 Abl conf inactive | GFP quench inactive
COc1ccc2cc(CN(Cc3ccco3)C(=S)NCC3CCCO3)c(=O)[nH]c2c1 (configuration not stated)	none
COc1ccc(CN(CCC(c2ccc(F)cc2)C2CCOC(C)(C)C2)C(=O)c2ccco2)cc1 (configuration not stated)	Rin1 Abl inh 5.5 | Rin1 Abl conf 18 | GFP quench inactive
O=C1NCCN1CCN1CCC(c2cn(-c3ccc(F)cc3)c3ccc(Cl)cc23)CC1	none (no result: Rin1 Abl inh)
COc1ccc([C@H]2CC(=O)C=C(c3cccc(C(F)(F)F)c3)C2)cc1	none
Cc1ccc(-c2[nH]c3cc(C(=O)NCCCn4ccnc4)ccc3c(=O)c2O)cc1	Rin1 Abl inh 19 | Rin1 Abl conf 11 | GFP quench 11
CN(Cc1cnccn1)C(=O)C1CCC(=O)N(CCc2ccccc2)C1 (configuration not stated)	Rin1 Abl inh 25 | Rin1 Abl conf 29 | GFP quench inactive | GFP quench DR inactive
COc1ccc(NS(=O)(=O)c2cc3c(cc2C)N(C(C)=O)CCO3)cc1OC	none
O=C(NCC1CCCO1)c1ccc(Cl)c(S(=O)(=O)N2CCOCC2)c1 (configuration not stated)	none
Cc1ccc(-c2nnc(SCc3nc(N)nc(Nc4ccccc4C)n3)n2N)cc1	Rin1 Abl inh 18 | Rin1 Abl conf inactive | GFP quench inactive
CC1=NN(c2nc(-c3ccc(Cl)cc3)cs2)C(=O)C1	none
Cc1nn(-c2ccccc2)c2sc(C(=O)NCCc3ccc(Cl)cc3)cc12	none (no result: Rin1 Abl inh)
CC(C)NC(=O)C1(C)CN(S(C)(=O)=O)CC(=O)N1CCCN1CCOCC1 (configuration not stated)	none (no result: Rin1 Abl inh)
Cc1cc(Br)cn2c(Cc3ccccc3)c(-c3ccccc3)nc12	none
CS(=O)(=O)N(CC(=O)Nc1ccccc1Br)Cc1ccccc1	none
CCCC(=O)NC(c1ccccc1OC)c1ccc2cccnc2c1O (configuration not stated)	Rin1 Abl inh 7.0 (no result: LEDGF integ inh, TDP2 absorb, MBD2 inh, UHRF1 MBD2 ctr) | Rin1 Abl conf inactive | GFP quench inactive
O=S(=O)(NCc1ccccc1)c1ccc(Cl)cc1	none
CCN(CC)CCNC(=O)c1ccc(NC(=O)C2CCN(c3ncnc4sc(C)c(C)c34)CC2)cc1	Rin1 Abl inh 10 | Rin1 Abl conf inactive | GFP quench inactive
